Active and inactive are the calls of the source. No cut-off for these calls is given here.
What was measured:
Rattus norvegicus [1] = experiment: Neuroprotective activity against ACR-intoxicated Sprague-Dawley rat assessed as increase in GSH level in brain at 50 mg/kg, ip administered 10 mins prior to ACR injection 3 days per week for 3 weeks […] relative to control; type: functional; details: route intraperitoneal
Rattus norvegicus [2] = experiment: Neuroprotective activity against ACR-intoxicated Sprague-Dawley rat assessed as increase in noradrenaline level in brain at 50 mg/kg, ip administered 10 mins prior to ACR injection 3 days per week for 3 weeks by ELISA relative to control; type: functional; details: route intraperitoneal
Outline: (§1)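 Female Sprague–Dawley rats (n = 10/group) were injected with ACR 50 mg/kg ip in water, with agent at 50 mg/kg ip in 2% Tween 80 10 min before, 3 days/week for 3 weeks. Brain was homogenized 10% w/v in 50 mM Tris–HCl pH 7.4 with 300 mM sucrose and spun 1800 × g for 10 min at 4 °C. Adrenaline and noradrenaline were measured in the supernatant, as ng/mg protein.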

Rattus norvegicus [3] = experiment: Neuroprotective activity against ACR-intoxicated Sprague-Dawley rat assessed as increase in CK level in brain at 50 mg/kg, ip administered 10 mins prior to ACR injection 3 days per week for 3 weeks by spectrofluorimetrically relative to control; type: functional; details: route intraperitoneal
Outline: (§2)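 Female Sprague–Dawley rats (n = 10/group) were dosed ip with ACR 50 mg/kg (water). Pretreatment was 50 mg/kg ip in 2% Tween 80 given 10 min earlier, 3 days/week for 3 weeks. The brain 10% homogenate (50 mM Tris–HCl pH 7.4, 300 mM sucrose) was centrifuged 1800 × g for 10 min at 4 °C. Supernatant LDH and CK activities were read spectrophotometrically by kit, as U/mg protein.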

Rattus norvegicus [4] = experiment: Neuroprotective activity against ACR-intoxicated Sprague-Dawley rat assessed as increase in dopamine level in brain at 50 mg/kg, ip administered 10 mins prior to ACR injection 3 days per week for 3 weeks by spectrofluorimetrically relative to control; type: functional; details: route intraperitoneal
Outline: (§3)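 In this rat model (female Sprague–Dawley, n = 10/group), ACR 50 mg/kg ip in water was preceded by 10 min with agent at 50 mg/kg ip in 2% Tween 80, 3 days/week for 3 weeks. Brain dopamine was determined spectrofluorimetrically and expressed as ng/g tissue.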

Rattus norvegicus [5] = experiment: Neuroprotective activity against ACR-intoxicated Sprague-Dawley rat assessed as increase in Gpx level in brain at 50 mg/kg, ip administered 10 mins prior to ACR injection 3 days per week for 3 weeks […] relative to control; type: functional; details: route intraperitoneal
Rattus norvegicus [6] = experiment: Neuroprotective activity against ACR-intoxicated Sprague-Dawley rat assessed as decrease in malinoaldehyde level in brain at 50 mg/kg, ip administered 10 mins prior to ACR injection 3 days per week for 3 weeks […] relative to control; type: functional; parameters: scale not given: the % may be the effect or the level left; details: route intraperitoneal
Rattus norvegicus [7] = experiment: Neuroprotective activity against ACR-intoxicated Sprague-Dawley rat assessed as increase in adrenaline level in brain at 50 mg/kg, ip administered 10 mins prior to ACR injection 3 days per week for 3 weeks by ELISA relative to control; type: functional; details: route intraperitoneal; outline: as §1
Rattus norvegicus [8] = experiment: Neuroprotective activity against ACR-intoxicated Sprague-Dawley rat assessed as decrease in LDH level in brain at 50 mg/kg, ip administered 10 mins prior to ACR injection 3 days per week for 3 weeks by spectrofluorimetrically relative to control; type: functional; parameters: scale not given: the % may be the effect or the level left; details: route intraperitoneal; outline: as §2
Rattus norvegicus [9] = experiment: Neuroprotective activity against ACR-intoxicated Sprague-Dawley rat assessed as increase in SOD level in brain at 50 mg/kg, ip administered 10 mins prior to ACR injection 3 days per week for 3 weeks by spectrofluorimetrically relative to control; type: functional; details: route intraperitoneal
Outline: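 Female Sprague–Dawley rats (160–180 g, n = 10/group) received ACR 50 mg/kg ip in water. Test agents were given at 50 mg/kg ip in 2% Tween 80, 10 min before ACR, 3 days/week for 3 weeks. Brain was homogenized 10% w/v in ice-cold 50 mM Tris–HCl pH 7.4 with 300 mM sucrose and spun 1800 × g for 10 min at 4 °C. Supernatant MDA, GSH, GPx and SOD were read spectrophotometrically by kit and expressed per mg protein (Lowry).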

Brain = experiment: Neuroprotective activity against ACR-intoxicated Sprague-Dawley rat brain assessed as appearance of normal neuron at 50 mg/kg, ip administered 10 mins prior to ACR injection 3 days per week for 3 weeks by hematoxylin and eosin staining method relative to ACR group; type: functional, organism-based; parameters: dose 50 mg/kg
Outline: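 After 3 weeks of ACR (50 mg/kg ip, water) plus pretreatment (50 mg/kg ip in 2% Tween 80, 10 min before, 3 days/week), rat brains were fixed in buffered formalin for 1 week. They were then washed in tap water for 24 h, dehydrated through graded alcohol, cleared in xylene and paraffin-embedded. Sections were examined microscopically for neuronal morphology.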

Rattus norvegicus [10] = experiment: Neuroprotective activity against ACR-intoxicated Sprague-Dawley rat assessed as decrease in dopamine level in brain at 50 mg/kg, ip administered 10 mins prior to ACR injection 3 days per week for 3 weeks by spectrofluorimetrically relative to control; type: functional; parameters: scale not given: the % may be the effect or the level left; details: route intraperitoneal; outline: as §3
Rattus norvegicus [11] = experiment: Neuroprotective activity against ACR-intoxicated Sprague-Dawley rat assessed as decrease in GSH level in brain at 50 mg/kg, ip administered 10 mins prior to ACR injection 3 days per week for 3 weeks […] relative to control; type: functional; parameters: scale not given: the % may be the effect or the level left; details: route intraperitoneal

SMILES | Activity (Rattus norvegicus [1]) [%] | Activity (Rattus norvegicus [2]) [%] | Activity (Rattus norvegicus [3]) [%] | Activity (Rattus norvegicus [4]) [%] | Activity (Rattus norvegicus [5]) [%] | Activity (Rattus norvegicus [6]) [%] | Activity (Rattus norvegicus [7]) [%] | Activity (Rattus norvegicus [8]) [%] | Activity (Rattus norvegicus [9]) [%] | Activity (Brain) | Activity (Rattus norvegicus [10]) [%] | Activity (Rattus norvegicus [11]) [%]
N[C@@H](Cc1c[nH]c2ccccc12)C(=O)O [TRYPTOPHAN] | 9 | 16 | 27 | 21 | 38 | 25 | 17 | 35 | 18 |  |  | 
C=NC(Cc1c[nH]c2ccccc12)C(=O)C1C(N)=NNC1N (centres undefined) | 9 | 6 | 22 | 15 | 25 | 22 | 15 | 20 | 12 | Active |  | 
O=C(Cc1nnn[nH]1)NC(Cc1c[nH]c2ccccc12)C(=O)O (centres undefined) | 36 | 21 | 64 | 29 | 50 | 26 | 67 | 35 | 94 | Active |  | 
C=NC(Cc1c[nH]c2ccccc12)C(=O)C1C(N)=NC(=N)N=C1N (centres undefined) |  | 1 | 7 |  | 1 | 5 | 10 | 10 | 3 | Active | 2 | 18
CCOC(=O)c1c(N)cnc(Cc2c[nH]c3ccccc23)c1Nc1ccccc1 |  | 2 | 14 | 9 | 23 | 10 | 14 | 20 | 6 | Active |  | 18
